Assay results published in ChEMBL document CHEMBL4477235, “Evolution of a Novel, Orally Bioavailable Series of PI3Kδ Inhibitors from an Inhaled Lead for the Treatment of Respiratory Disease” (J Med Chem, 2016).
Activity calls are given as the source filed them. The rule behind the calls is not given here.

Legend:
[1] = Clearance in mouse liver microsomes at 0.5 uM measured up to 30 mins by LC-MS/MS analysis; assay type: ADME, Microsome; details: 0.5 h
[2] = Half life in Sprague-Dawley rat at 1 mg/kg, iv by LC-MS/MS analysis; assay type: ADME, organism-based; details: in vivo
Method in brief: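 Male Sprague Dawley rats (n = 2/route), intravenous dose as a solution in DMSO/PEG200/water (5:45:50 v/v/v) at 2 mL/kg. Serial tail-vein blood sampling over 0–7 h. LC–MS/MS quantification of parent. Noncompartmental analysis.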

Albumin = Albumin (Homo sapiens, UniProt P02768); assay: Binding affinity to human serum albumin by HPLC analysis; assay type: ADME; details: read-out: PB (converted)
Albumin, sequence (P02768 whole entry): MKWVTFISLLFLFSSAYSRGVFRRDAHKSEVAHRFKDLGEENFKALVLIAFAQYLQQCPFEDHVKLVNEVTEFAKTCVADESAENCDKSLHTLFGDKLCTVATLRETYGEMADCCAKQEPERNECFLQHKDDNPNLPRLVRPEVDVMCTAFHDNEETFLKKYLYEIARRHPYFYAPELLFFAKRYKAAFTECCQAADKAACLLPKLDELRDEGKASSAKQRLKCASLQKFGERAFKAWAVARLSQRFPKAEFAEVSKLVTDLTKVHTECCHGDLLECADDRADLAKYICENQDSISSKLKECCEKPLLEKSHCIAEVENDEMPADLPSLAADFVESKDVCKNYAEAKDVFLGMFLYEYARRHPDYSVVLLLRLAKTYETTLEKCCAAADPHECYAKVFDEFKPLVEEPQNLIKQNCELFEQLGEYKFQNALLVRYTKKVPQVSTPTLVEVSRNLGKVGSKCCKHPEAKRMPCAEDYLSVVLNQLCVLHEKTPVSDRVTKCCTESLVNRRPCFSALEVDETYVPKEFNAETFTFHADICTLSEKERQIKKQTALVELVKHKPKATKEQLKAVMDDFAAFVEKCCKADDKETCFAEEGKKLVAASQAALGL

Rattus norvegicus = assay: Anti-inflammatory activity in Brown Norway rat acute OVA model of TH2-driven lung inflammation assessed as protection against eosinophil recruitment in bronchoalveolar lavage fluid at 3 mg/kg, po pretreated for 30 mins followed by OVA challenge by DAPI staining based flow cytometry; assay type: functional, organism-based
Method in brief: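 Male Brown Norway rats (250–300 g) sensitized i.p. with 10 μg OVA plus 20 mg Al(OH)₃ on days 1 and 7. Oral compound given 30 min before intratracheal OVA challenge on day 21 or 28, under isoflurane. BAL taken 48 h post-challenge. Leucocytes counted by flow cytometry, gated on FSC/SSC, with DAPI+ dead cells excluded.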

Aurora kinase B = Aurora kinase B (Homo sapiens, UniProt Q96GD4); assay: Inhibition of Aurora B (unknown origin)
Aurora kinase B, sequence (Q96GD4 whole entry): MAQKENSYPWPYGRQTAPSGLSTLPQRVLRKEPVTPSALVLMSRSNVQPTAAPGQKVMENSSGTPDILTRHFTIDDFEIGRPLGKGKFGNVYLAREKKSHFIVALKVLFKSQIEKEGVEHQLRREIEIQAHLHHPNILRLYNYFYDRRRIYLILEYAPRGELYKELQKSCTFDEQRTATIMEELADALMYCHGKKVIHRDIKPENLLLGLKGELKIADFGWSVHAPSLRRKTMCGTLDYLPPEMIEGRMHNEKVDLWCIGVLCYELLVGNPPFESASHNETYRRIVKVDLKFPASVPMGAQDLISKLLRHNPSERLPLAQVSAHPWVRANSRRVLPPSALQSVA

[3] = biological target: Tyrosine-protein kinase JAK2 (Homo sapiens, UniProt O60674); assay: Inhibition of JAK2 (unknown origin)
Tyrosine-protein kinase JAK2, sequence (O60674 whole entry): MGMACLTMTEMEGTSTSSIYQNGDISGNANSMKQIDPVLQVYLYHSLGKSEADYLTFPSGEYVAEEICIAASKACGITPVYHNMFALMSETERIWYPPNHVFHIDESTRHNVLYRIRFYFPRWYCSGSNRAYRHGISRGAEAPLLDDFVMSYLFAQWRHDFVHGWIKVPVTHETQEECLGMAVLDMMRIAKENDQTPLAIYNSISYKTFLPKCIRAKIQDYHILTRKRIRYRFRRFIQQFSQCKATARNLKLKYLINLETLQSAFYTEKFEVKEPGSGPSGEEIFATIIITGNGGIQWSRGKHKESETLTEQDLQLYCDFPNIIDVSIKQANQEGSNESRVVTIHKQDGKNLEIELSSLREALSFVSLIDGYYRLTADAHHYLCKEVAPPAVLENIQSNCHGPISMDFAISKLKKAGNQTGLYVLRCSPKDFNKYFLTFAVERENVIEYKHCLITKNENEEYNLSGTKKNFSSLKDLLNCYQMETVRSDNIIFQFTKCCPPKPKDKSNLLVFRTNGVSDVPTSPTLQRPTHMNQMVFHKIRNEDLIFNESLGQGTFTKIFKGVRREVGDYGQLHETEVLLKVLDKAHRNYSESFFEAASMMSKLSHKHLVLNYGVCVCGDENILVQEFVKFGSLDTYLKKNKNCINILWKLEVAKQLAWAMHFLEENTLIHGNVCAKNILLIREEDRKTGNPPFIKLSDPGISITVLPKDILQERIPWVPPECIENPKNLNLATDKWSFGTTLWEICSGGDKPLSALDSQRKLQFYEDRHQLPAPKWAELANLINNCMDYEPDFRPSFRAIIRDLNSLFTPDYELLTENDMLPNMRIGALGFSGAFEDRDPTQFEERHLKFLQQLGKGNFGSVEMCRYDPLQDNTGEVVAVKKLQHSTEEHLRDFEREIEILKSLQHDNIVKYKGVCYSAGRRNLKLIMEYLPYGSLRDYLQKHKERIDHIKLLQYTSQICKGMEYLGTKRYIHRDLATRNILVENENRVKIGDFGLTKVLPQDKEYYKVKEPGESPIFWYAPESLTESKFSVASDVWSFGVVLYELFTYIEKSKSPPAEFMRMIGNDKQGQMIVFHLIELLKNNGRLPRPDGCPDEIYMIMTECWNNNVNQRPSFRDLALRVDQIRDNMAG

[4] = biological target: Rho-associated protein kinase 1 (Homo sapiens, UniProt Q13464); assay: Inhibition of ROCK1 (unknown origin)
Rho-associated protein kinase 1, sequence (Q13464 whole entry): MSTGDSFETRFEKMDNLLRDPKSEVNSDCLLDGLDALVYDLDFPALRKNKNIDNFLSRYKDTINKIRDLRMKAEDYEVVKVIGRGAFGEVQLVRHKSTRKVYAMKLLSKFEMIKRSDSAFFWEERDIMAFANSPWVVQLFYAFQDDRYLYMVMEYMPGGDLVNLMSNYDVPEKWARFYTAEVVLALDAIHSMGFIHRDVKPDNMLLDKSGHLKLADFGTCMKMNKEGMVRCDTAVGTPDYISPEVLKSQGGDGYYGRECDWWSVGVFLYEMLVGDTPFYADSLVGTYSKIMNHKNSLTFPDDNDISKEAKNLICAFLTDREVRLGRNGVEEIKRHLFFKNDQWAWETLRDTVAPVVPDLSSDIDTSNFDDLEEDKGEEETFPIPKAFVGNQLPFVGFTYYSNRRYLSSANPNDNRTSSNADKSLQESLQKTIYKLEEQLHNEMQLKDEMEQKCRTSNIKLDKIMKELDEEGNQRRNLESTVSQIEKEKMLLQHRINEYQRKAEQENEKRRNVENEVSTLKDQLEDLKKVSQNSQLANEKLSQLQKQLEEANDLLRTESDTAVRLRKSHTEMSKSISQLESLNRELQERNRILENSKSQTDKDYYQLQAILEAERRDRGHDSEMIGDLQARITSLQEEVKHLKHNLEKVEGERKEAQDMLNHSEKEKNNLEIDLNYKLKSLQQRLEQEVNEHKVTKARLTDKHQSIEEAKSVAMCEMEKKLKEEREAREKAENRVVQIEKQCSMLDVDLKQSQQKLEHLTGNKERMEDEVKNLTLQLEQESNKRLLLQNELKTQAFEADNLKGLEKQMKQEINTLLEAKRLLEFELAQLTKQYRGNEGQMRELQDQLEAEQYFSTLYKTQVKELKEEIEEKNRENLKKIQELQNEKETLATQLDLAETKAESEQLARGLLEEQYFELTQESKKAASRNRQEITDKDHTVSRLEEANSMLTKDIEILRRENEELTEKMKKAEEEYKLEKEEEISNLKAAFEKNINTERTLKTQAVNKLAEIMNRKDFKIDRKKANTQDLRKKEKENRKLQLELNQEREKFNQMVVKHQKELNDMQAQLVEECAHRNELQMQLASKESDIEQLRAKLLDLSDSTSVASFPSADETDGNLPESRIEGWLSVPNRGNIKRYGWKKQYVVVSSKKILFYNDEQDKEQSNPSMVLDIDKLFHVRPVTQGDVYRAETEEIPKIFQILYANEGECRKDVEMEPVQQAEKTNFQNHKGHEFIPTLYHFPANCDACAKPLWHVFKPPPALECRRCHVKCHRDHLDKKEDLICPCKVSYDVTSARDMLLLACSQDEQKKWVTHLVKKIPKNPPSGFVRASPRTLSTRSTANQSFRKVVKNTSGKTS

[5] = biological target: Phosphatidylinositol 4-kinase beta (Homo sapiens, UniProt Q9UBF8); assay: Inhibition of PIK4B (unknown origin)
Phosphatidylinositol 4-kinase beta, sequence (Q9UBF8 whole entry): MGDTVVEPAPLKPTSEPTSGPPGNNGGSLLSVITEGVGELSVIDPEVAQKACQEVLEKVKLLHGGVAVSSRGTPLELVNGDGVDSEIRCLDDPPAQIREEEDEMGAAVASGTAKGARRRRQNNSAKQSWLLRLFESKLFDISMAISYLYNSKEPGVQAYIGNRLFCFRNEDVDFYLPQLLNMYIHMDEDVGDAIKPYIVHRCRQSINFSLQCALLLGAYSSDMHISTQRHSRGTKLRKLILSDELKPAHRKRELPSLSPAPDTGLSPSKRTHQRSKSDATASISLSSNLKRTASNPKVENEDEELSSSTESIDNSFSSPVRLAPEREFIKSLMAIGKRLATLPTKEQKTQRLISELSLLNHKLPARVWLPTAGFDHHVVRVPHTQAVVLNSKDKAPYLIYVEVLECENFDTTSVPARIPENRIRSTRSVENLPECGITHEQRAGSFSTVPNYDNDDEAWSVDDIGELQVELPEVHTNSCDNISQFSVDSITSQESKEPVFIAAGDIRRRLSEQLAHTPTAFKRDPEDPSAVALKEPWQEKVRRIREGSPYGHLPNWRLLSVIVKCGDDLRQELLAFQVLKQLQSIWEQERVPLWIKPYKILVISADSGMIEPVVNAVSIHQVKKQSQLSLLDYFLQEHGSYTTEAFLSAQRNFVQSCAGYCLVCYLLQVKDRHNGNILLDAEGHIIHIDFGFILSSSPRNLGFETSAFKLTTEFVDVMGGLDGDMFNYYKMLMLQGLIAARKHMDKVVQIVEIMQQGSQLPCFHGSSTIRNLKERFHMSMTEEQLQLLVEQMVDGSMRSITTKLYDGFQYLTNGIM

[6] = Fraction unbound in Wistar Han rat at 1 mg/kg after 1 hr by HPLC analysis; assay type: ADME, organism-based; details: in vivo
Method in brief: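 Unbound concentration at 1 h post-dose estimated by an internal algorithm from binding to HPLC columns coated with HSA and α-glycoprotein.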

[7] = biological target: T1, Phosphatidylinositol 4,5-bisphosphate 3-kinase catalytic subunit delta isoform (Homo sapiens, UniProt O00329)
T1 sequence (O00329 whole entry): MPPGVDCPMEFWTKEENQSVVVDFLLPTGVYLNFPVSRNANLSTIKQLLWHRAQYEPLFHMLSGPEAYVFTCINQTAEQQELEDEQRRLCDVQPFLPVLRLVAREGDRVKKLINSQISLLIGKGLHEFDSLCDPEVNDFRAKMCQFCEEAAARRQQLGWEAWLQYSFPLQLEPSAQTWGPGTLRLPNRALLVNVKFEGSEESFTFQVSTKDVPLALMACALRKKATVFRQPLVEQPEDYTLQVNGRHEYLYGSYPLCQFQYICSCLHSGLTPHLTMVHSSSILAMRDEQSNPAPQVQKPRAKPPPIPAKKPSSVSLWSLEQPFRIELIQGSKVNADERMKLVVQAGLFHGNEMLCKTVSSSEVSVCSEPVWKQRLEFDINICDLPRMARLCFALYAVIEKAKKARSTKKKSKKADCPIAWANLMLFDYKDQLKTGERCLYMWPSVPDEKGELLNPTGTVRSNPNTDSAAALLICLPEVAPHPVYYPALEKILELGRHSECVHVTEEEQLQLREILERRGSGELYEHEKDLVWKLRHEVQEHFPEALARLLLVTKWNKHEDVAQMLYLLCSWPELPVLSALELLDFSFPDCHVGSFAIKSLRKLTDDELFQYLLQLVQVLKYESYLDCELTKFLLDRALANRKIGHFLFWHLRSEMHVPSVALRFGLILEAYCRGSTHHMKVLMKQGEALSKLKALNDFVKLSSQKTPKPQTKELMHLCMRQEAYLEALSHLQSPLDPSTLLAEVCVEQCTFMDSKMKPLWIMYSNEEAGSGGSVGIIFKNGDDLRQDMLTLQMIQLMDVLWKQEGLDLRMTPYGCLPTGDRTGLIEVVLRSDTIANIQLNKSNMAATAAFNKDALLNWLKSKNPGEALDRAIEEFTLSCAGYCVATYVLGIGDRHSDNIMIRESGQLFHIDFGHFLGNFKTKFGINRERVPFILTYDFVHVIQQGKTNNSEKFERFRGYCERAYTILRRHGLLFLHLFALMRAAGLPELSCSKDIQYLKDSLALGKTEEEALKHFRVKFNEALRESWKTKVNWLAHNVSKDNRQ

CLH [1]: < 0.5 mL/min/g
half-life [2]: 1.3 h
fraction unbound (Albumin): 0.36
IC50 (Aurora kinase B): > 10 µM
IC50 [3]: > 10 µM
IC50 [4]: > 10 µM
IC50 [5]: > 10 µM
Drug uptake(free) [6]: 0.089 µM
IC50 [7]: 0.158 µM
Compound: COc1ncc(-c2cc3c(c(NC(=O)CN4CCOCC4)c2)COC3)cc1NS(C)(=O)=O
Activity (Rattus norvegicus): Active
